Source: article PMC11954587 (JAC-Antimicrobial Resistance, 2025)
“Also recorded” adds a separate entry of the source. Read-outs that look alike come from different tables or passages of the source. Residues, ends and D or L forms follow the SMILES beside them.

Tests used:
[1] = Adverse events in VAP patients during polymyxin B treatment; type: in vivo, human
[2] = cited from earlier work
P. aeruginosa strains = settings: animal model, cited from earlier work
[3] = system: multi-drug-resistant Gram-negative bacteria; type: in vivo, human; settings: for Microbiology efficacy (TOC): test of cure visit, 14-days post treatment
In short: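 VAP was diagnosed by positive sputum culture of multi-drug-resistant Gram-negative bacteria plus clinical signs, laboratory tests and CT. Aerosol: 50 mg powder dissolved in 5 mL distilled water, given whole or split into two 25 mg doses, nebulized over 30 min by vibrating mesh device, combined with IV dosing. Outcomes were assessed at end of treatment and test of cure.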

epithelial cells = settings: in vitro; cited from earlier work
K. pneumoniae = settings: cited from earlier work
[4] = patients with bloodstream infections; cited from earlier work
[5] = aerosolized delivery of CMS; cited from earlier work
[6] = four patients during polymyxin B treatment

## CC[C@H](C)CCCCC(=O)N[C@@H](CCN)C(=O)N[C@H](C(=O)N[C@@H](CCN)C(=O)N[C@H]1CCNC(=O)[C@H]([C@@H](C)O)NC(=O)[C@H](CCN)NC(=O)[C@H](CCN)NC(=O)[C@H](CC(C)C)NC(=O)[C@@H](Cc2ccccc2)NC(=O)[C@H](CCN)NC1=O)[C@@H](C)O [polymyxin B] (HELM PEPTIDE1{[CC[C@H](C)CCCCC(=O)[*:2]].[Dab].T.[Dab].[Dab].[Dab].[dF].L.[Dab].[Dab].T}$PEPTIDE1,PEPTIDE1,5:R3-11:R2$$$V2.0)
[1]; Patient 1, inhalation 25 mg + intravenous 50 mg q12h, 5 d
  Adverse events: none
[1]; Patient 2, inhalation 25 mg + intravenous 100 mg q12h, 5 d
  Adverse events: none
[1]; Patient 3, inhalation 25 then 50 mg + intravenous 75 mg q12h, 12 d
  Adverse events: hyperpigmentation
[1]; Patient 4, inhalation 25 mg + intravenous 75 mg q12h, 11 d
  Adverse events: hyperpigmentation
[1]; [6]
  nephrotoxicity: No cases of nephrotoxicity
  neurotoxicity: no reports of neurotoxicity
[1]; of four patients
  hyperpigmentation (number of patients): two patients
[1]; patients, combined aerosol and intravenous treatment
  chest CT imaging: recovery of chest CT imaging
[2]; aerosol doses of 50 mg twice a day, VAP patients
  cure and improved rates: 95%
[2]; inhaled polymyxin B, pneumonia patients
  clinical outcome: favourable clinical outcome of cure and improvement
P. aeruginosa strains; aerosolized
  maximum ELF concentrations: 184.0 ± 35.1 mg/L
P. aeruginosa strains; at maximum ELF concentrations 184.0 ± 35.1 mg/L
  lung histopathology: reduced lung inflammation and preserved lung epithelial integrity
[3]; Patient 1, CRKP VAP, inhalation 25 mg + intravenous 50 mg q12h, 5 d
  Clinical outcome (EOT and TOC): improved
[3]; Patient 1, organism found
  Microbiology efficacy (TOC): CRKP
[3]; Patient 2
  Microbiology efficacy (TOC): negative
[3]; Patient 3, inhalation 25 mg + intravenous 75 mg q12h
  Note (sputum culture during treatment): CRKP and CRPA were negative after treatment for 6 days, then Serratia marcescens and Chryseobacterium meningosepticum showed positive
[3]; Patient 3
  Microbiology efficacy (TOC): CRKP and CRPA negative
[3]; Patient 4, CRE (E. cloacae) VAP, inhalation 25 mg + intravenous 75 mg q12h, 11 d
  Clinical outcome (EOT and TOC): improved
[3]; Patient 4
  Microbiology efficacy (TOC): negative
[3]; four VAP patients, aerosolized and intravenous polymyxin B
  clinical improvement or cure / alleviation of clinical symptoms (patients): Three of the patients exhibited alleviation of clinical symptoms; also recorded: three of them reaching clinical improvement or cure
[3]; four VAP patients, aerosolized and intravenous polymyxin B, sputum culture
  bacterial eradication (patients): All four patients achieved bacterial eradication
Epithelial cells
  concentration that induced toxic metabolic response perturbations: 1000 µM
K. pneumoniae; aerosol 50 mg twice a day (with intravenous), P < 0.003
  eradication rate of K. pneumoniae: 92.1%
K. pneumoniae; intravenous treatment alone
  eradication rate of K. pneumoniae: 70.1%
[4]
  elimination half-life: 12.5 ± 3.11 h

## colistimethate [CMS]
[5]
  rate of clinical cure (OR): 1.61
  rate of microbiological eradication (OR): 1.37
